# Assay results collected from several papers.
# Protocols differ between the studies behind these lines.
# Read-out: metabolic stability
# Species: human
# Matrix: liver microsomes
Structure (SMILES),setting,microsomal CLint
CN(C)C(=O)c1ccc(-c2c(-c3ccccn3)nc3n2CCC3)cc1,"3 µM, pH 7.4",< 3 µL/min/mg
COc1cc2[nH]c(C)c(-c3ccc(N(C)C)nc3)c(=O)c2cc1Cl,1 µM,20 µL/min/mg
O=S(=O)(c1ccc(-c2ccc3ncccc3c2)cc1)N1CCOCC1,,13.3 µL/min/mg
COc1cc2[nH]c(C)c(-c3ccc(S(=O)(=O)N(C)C)cc3)c(=O)c2cc1Cl,1 µM,17 µL/min/mg
c1ccc(C2CCN(c3nc(-c4ccco4)nc4ccccc34)C2)nc1 (centres unmarked),,149 µL/min/mg
CN(c1ccc(F)cc1)c1c(-c2cccc(F)n2)nc2ccccn12,"3 µM, pH 7.4",170 µL/min/mg
N#Cc1cccc(-c2nc(N3CCC(c4ccccn4)C3)c3ccccc3n2)c1 (centres unmarked),,261 µL/min/mg
O=S(=O)(c1ccc(-c2ccc3nccc(Nc4ccccc4)c3c2)cc1)N1CCOCC1,,71.3 µL/min/mg
COc1cc2[nH]c(C)c(-c3ccc(N(C)C)cc3)c(=O)c2cc1Cl,1 µM,15 µL/min/mg
Oc1cccc(-c2nc(N3CCC(c4ccccn4)C3)c3ccccc3n2)c1 (centres unmarked),,165 µL/min/mg
Fc1ccc(Nc2c(-c3ccccn3)nc3ccccn23)nc1,"3 µM, pH 7.4",44 µL/min/mg
c1ccc(-c2nc(NCc3nccs3)c3ccccc3n2)nc1,,36 µL/min/mg
COc1cc2[nH]c(C)c(-c3ccc(F)cc3F)c(=O)c2cc1Cl,1 µM,9 µL/min/mg
COc1ccn2c(Nc3ccccc3F)c(-c3ccncn3)nc2c1,"3 µM, pH 7.4",120 µL/min/mg
